Shown are actives, neighbours in structure and some others; about 3% of the full set was active somewhere.
TRPC6 activator – activates the mouse TRPC6 cation channel; 310,000 tested, 0.13% active; AID 2550; B-score at 10 µM; HEK293-TRPC6 membrane potential dye fluorescence; hits give high values;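 active means B-score of the integrated fluorescence ratio above library mean plus 3 SD, and starting fluorescence ratio within library mean plus 5 SD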;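 further: higher score means more depolarization so channel activation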
Target sequence (Q61143 whole entry, looked up): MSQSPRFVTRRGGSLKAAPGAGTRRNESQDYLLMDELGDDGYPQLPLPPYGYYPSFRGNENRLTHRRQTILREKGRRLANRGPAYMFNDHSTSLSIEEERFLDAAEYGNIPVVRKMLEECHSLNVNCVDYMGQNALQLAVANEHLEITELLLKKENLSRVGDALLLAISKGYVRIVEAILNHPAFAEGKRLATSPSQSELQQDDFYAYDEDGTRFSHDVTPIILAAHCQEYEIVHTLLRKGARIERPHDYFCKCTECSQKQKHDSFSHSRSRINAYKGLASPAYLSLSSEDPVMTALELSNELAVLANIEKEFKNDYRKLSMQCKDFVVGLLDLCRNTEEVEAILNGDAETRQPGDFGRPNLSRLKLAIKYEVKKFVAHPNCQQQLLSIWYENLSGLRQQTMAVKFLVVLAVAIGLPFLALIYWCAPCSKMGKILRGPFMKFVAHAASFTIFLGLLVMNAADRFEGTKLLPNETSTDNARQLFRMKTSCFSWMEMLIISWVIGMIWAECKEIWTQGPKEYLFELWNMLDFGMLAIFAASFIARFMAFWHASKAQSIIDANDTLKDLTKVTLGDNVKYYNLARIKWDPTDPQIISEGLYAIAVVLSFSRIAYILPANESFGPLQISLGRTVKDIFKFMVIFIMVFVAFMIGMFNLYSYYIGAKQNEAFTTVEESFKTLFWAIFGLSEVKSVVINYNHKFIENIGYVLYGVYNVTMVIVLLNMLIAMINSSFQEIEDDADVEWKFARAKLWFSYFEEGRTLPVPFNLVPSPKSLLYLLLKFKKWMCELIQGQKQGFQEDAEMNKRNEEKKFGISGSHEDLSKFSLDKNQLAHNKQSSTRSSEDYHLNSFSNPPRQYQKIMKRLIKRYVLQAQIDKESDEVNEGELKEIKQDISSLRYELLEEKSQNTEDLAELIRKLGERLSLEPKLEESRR
TRPC4 block – inhibitors of mouse TRPC4 channel; Q9QUQ5; HEK293 TRPC4beta/mu-opioid, DAMGO-evoked Fluo4 calcium flux; hits give low values; B-score at 10 µM; 300,000 tested, 0.39% active; AID 2247;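 active means B-score over 3 SD under the library average, no early fluorescence shift, positive overall ratio signal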
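Assay system: Stable TRPC4beta/mu-opioid receptor HEK293 cells | Reagent: DAMGO in two steps, submaximal then maximal | Compound dosing: Single concentration per test compound | Signal: Fluo4 Ca2+ flux fluorescence | Evaluation: Per-well B score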
TRPC4 PAM – allosterically enhances the mouse TRPC4 cation channel | Q9QUQ5 | HEK293 TRPC4beta/mu-opioid, DAMGO EC20, Fluo-4 Ca2+ flux; hits give high values | B-score at 10 µM | 310,000 tested, 0.42% active | AID 2227;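 active means B-score of calcium response area above 5 SD of library B-scores, with initial fluorescence ratio within 5 SD of library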;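 further: B-score of integrated fluorescence ratio over time as area under calcium response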
Kir21 inh – Kir2.1 (mouse) channel inhibition | P35561 | HEK293-Kir2.1, FluxOR thallium flux fluorescence; hits give low values | B-score at 10 µM | 310,000 tested, 0.85% active | AID 1672;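 active means fluorescence ratio B-score at or below minus 3 SD of library scores, with starting-brightness B-score within 2 SD, cut at about -4.2 in these data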;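 further: channel flux triggered by added potassium and thallium sulfate stimulus; B-score of peak minus minimum fluorescence over baseline after thallium stimulus; more negative B-score means stronger Kir2.1 block with less thallium influx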
TRPC6 inh – blocks the mouse TRPC6 cation channel | Q61143 | HEK293-TRPC6, membrane potential dye, ACh-evoked depolarization; hits give low values | B-score at 10 µM | 310,000 tested, 1.1% active | AID 2553;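 active means B-score under library mean minus 3 SD, initial fluorescence not abnormally high, positive integrated signal ratio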;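 further: B-score derived from integrated fluorescence ratio over the kinetic read; more negative B-score means stronger inhibition of depolarization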
TRPC4 agonist – activators of mouse TRPC4 channel | Q9QUQ5 | HEK293 TRPC4beta/mu-opioid, Fluo4 calcium fluorescence; hits give high values | B-score at 10 µM | 310,000 tested, 0.49% active | AID 2237;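 active means B-score above 5 SD of library B-scores, and initial fluorescence ratio not above library mean plus 5 SD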;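 further: positive B-score marks a calcium rise read as TRPC4 activation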
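System: HEK293 cells stably co-expressing mouse TRPC4beta and mu-opioid receptor; Schedule: Fluo4 dye loading 45 min at room temperature, 110 s recording; Detection: Fluo4 fluorescence, kinetic; Evaluation: B-scored integrated calcium fluorescence ratio; Controls: buffer (low) and maximal DAMGO (high).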
TRPC4 spec 2 – mouse TRPC4 off-target activity of TRPC6 inhibitors, second screen | shares compounds with TRPC6 inh | HEK293 TRPC4/MOR, membrane potential dye fluorescence; channel activated by saturating DAMGO dose | inhibition, % at 10 µM | 920 tested, 42% active;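 active means compounds whose fluorescence signal differed from control wells by over 3 SD, either direction, in both duplicate plates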
TRPC4 spec – selectivity of TRPC6 inhibitors: effect on mouse TRPC4; shares compounds with TRPC6 inh; HEK293 TRPC4/mu-opioid, membrane potential fluorescence; activity change, negative = inhibition, % at 10 µM; 920 tested, 61% active;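 active means rise or fall in signal beyond 3 SD of buffer-only wells in both replicate plates, either sign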;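 further: integrated kinetic ratio of fluorescence range over baseline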
HEK293 MPD ctr 2-1 – second check of TRPC6 inhibitor effects in parental HEK293 cells; shares compounds with TRPC6 inh; parental HEK293 membrane potential dye fluorescence; maximal acetylcholine challenge after compound addition; 920 tested, 31% active; signal change vs control, % at 10 µM;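 active means membrane potential signal moving either way by over 3 SD of the maximum-effect control, in both duplicate plates, meaning non-specific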
HEK293 MPD ctr-1 – parental HEK293 nonspecific activity of TRPC6 inhibitors | membrane potential signal change, % at 10 µM | shares compounds with TRPC6 inh | parental HEK293 membrane potential dye fluorescence | 920 tested, 60% active;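 active means membrane potential signal shifting up or down by more than 3 SD of buffer-only wells, on both duplicate plates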
HEK293 MPD ctr-2 – counter-screen for TRPC6 modulators: effect in parental HEK293 cells | shares compounds with TRPC6 inh | membrane potential dye fluorescence | membrane potential signal change, % at 10 µM | 2,400 tested, 51% active | AID 488924;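 active means membrane potential signal moves up or down beyond 5 SD from buffer-only wells, on both duplicate plates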
HEK293 MPD ctr 2-2 – parental HEK293 nonspecific activity of TRPC6 modulators, second screen; inhibition, % at 10 µM; shares compounds with TRPC6 inh; membrane potential dye fluorescence; after compound, maximal acetylcholine stimulation; 2,400 tested, 14% active;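 active means membrane potential signal drops by more than 5 SD from the mean control signal, in both duplicate plates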;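 further: plate controls were acetylcholine ECmax control wells for no effect and buffer only wells for full effect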
TRPC4/MOR mod – mouse TRPC4 off-target activity of TRPC6 modulators. AID 488927. 2,400 tested, 69% active. HEK293 TRPC4/mu-opioid, membrane potential fluorescence. shares compounds with TRPC6 inh. percent change from control (negative = decrease, positive = increase), % at 10 µM;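 active means membrane potential signal moved up or down beyond 5 SD of buffer control wells, in both duplicate plates, actives on both sides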;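 further: plate controls were assay buffer wells for no effect and DAMGO maximal-effect wells for full effect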
TRPC4 ctr inh 2 – second check of whether TRPC6 modulators also affect mouse TRPC4 | shares compounds with TRPC6 inh | AID 488928 | 2,400 tested, 55% active | inhibition, % at 10 µM | HEK293 TRPC4/mu-opioid, membrane potential dye fluorescence; stimulated with maximal-effect DAMGO;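 active means drop in membrane potential signal beyond 5 SD of the control wells in both duplicate plates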;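 further: TRPC4 counter screen for TRPC6 hits run under conditions tuned for TRPC6 not TRPC4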
TRPC6 inh conf – confirmation of mouse TRPC6 inhibitors; shares compounds with TRPC6 inh; HEK293-TRPC6, membrane potential dye, ACh-evoked depolarization; inhibition, % at 10 µM; 3,300 tested, 43% active; AID 488960;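 active means fluorescence ratio falls more than 5 SD below the full-stimulation control mean, in both duplicate runs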;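 further: integrated fluorescence ratio of peak minus minimum over baseline after agonist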
TRPC6 act confirm – confirmation of mouse TRPC6 activators; 2,800 tested, 11% active; HEK293-TRPC6 membrane potential dye fluorescence, FDSS; shares compounds with TRPC6 inh; activation, % at 10 µM; AID 488961;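 active means ratio signal rise beyond 5 SD above unstimulated control wells' mean, seen in both duplicate runs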;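 further: plate controls were buffer EC0 wells for no effect and acetylcholine ECmax response for full effect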
An asterisk follows results filed as active; i = inactive; / = no result given.

SMILES	TRPC6 activator	TRPC4 block	TRPC4 PAM	Kir21 inh	TRPC6 inh	TRPC4 agonist	HEK293 MPD ctr-2	HEK293 MPD ctr 2-2	TRPC4/MOR mod	TRPC4 ctr inh 2	TRPC6 inh conf	TRPC6 act confirm	others
C[N+](C)(C)C/C=C1/COCO1	i	i	i	-0.01	-6.7*	i	/	/	/	/	i	/	TRPC4 spec 2=i;TRPC4 spec=0.5%*;HEK293 MPD ctr 2-1=i;HEK293 MPD ctr-1=0.3%*
CCC(C)NC(=O)C1CCN(CCCc2ccccc2)CC1 (stereo not drawn)	i	i	i	0.61	i	i	/	/	/	/	/	/
O=C(CCN1C(=O)c2ccccc2C1=O)Nc1ccccc1C(F)(F)F	i	i	i	0.05	-7.3*	i	/	/	/	/	i	i	TRPC4 spec 2=i;TRPC4 spec=i;HEK293 MPD ctr 2-1=i;HEK293 MPD ctr-1=i
COCC(C)NC(=O)c1nn(Cc2ccccc2)c(=O)c2ccccc12 (stereo not drawn)	i	i	i	-0.74	i	i	/	/	/	/	/	/
CCN(CC)CCCN(C(=O)c1ccc(F)cc1)c1nc(-c2ccc(OC)cc2)cs1	i	i	i	-1.2	-6.7*	i	/	/	/	/	73%*	i	TRPC4 spec 2=33%*;TRPC4 spec=i;HEK293 MPD ctr 2-1=i;HEK293 MPD ctr-1=i
N#C/C(=C\c1ccccc1O)C(=O)Nc1ccccn1	i	i	i	-0.09	i	i	/	/	/	/	/	/
CCCCC(=O)NC(c1ccc(Cl)cc1Cl)c1ccc2cccnc2c1O (stereo not drawn)	i	i	i	0.78	-5.2*	i	-154%*	i	-30%*	i	i	i
CCN(CC)CCN(Cc1cc2cc3c(cc2[nH]c1=O)OCO3)C(=S)NCc1ccco1	i	i	i	-0.03	-5.5*	i	i	i	i	58%*	i	/
COc1ccc(NC(=O)C2CCN(S(=O)(=O)c3cccc4nonc34)CC2)c(OC)c1	i	i	i	-0.08	i	i	/	/	/	/	/	/
O=C(NCCCN1CCCC1=O)Nc1ccccc1F	i	i	i	-0.81	i	i	/	/	/	/	/	/
CCOc1ccc(-n2c(-c3ccc(OC)cc3)c[n+]3c2CCCCC3)cc1	i	i	i	-2.9	i	i	/	/	/	/	/	/
O=C(c1ccccc1Cl)N1CCC(n2cccc2)CC1	i	i	i	-0.52	i	i	/	/	/	/	/	/
Nc1[nH]n2c(=O)cc(-c3ccccc3)nc2c1N=Nc1ccccc1	i	i	i	1.2	-8*	i	/	/	/	/	77%*	i	TRPC4 spec 2=50%*;TRPC4 spec=-20%*;HEK293 MPD ctr 2-1=i;HEK293 MPD ctr-1=-316%*
CCc1cc2c(COC(=O)c3cccc(NS(C)(=O)=O)c3)cc(=O)oc2cc1O	i	i	i	-1.4	i	i	/	/	/	/	/	/
COc1ccc(CC(=O)NCCS(=O)(=O)N2CCN(c3ccccc3)CC2)cc1OC	i	i	i	2.1	i	i	/	/	/	/	/	/
O=c1cc2c(nn1Cc1ccccc1)-c1ccccc1CC2	i	i	i	-0.33	i	i	/	/	/	/	/	/
C=CCn1c(=N)n(CC(=O)c2ccc(Br)s2)c2ccccc21	i	i	i	0.48	-8*	i	/	/	/	/	65%*	i	TRPC4 spec 2=13%*;TRPC4 spec=17%*;HEK293 MPD ctr 2-1=i;HEK293 MPD ctr-1=i
COc1cccc(C(C(=O)NC2CCCC2)N(C(=O)CNC(=O)c2ccco2)c2cccnc2)c1 (stereo not drawn)	i	i	i	/	i	i	/	/	/	/	/	/
O=C(c1cccc(S(=O)(=O)N2CCN(c3ccccc3)CC2)c1)N1CCCCCCC1	i	i	i	-1.7	i	i	/	/	/	/	/	/
CN(C)CCN(C(=O)C1=COCCO1)c1nc2ccc(F)cc2s1	i	i	i	2.4	-7*	i	-139%*	i	-30%*	40%*	i	i
CCN1CCN(CCCN(Cc2ccco2)C(=S)Nc2ccc(Cl)cc2)CC1	i	i	i	-0.11	i	i	/	/	/	/	/	/
O=C(CCCl)Nc1cc(SCCO)cc([N+](=O)[O-])c1	i	i	i	0.56	i	i	/	/	/	/	/	/
O=C(c1cccc(-n2cccc2)c1)N1CCN(S(=O)(=O)c2c(F)cccc2F)CC1	i	i	i	-1.2	-6.1*	i	i	i	i	i	44%*	/
O=C(O/N=C/c1ccc(Br)cc1)c1ccc(F)cc1	i	i	i	-0.02	i	i	/	/	/	/	/	/
CC(=O)c1ccc(N2CCN(C(=O)CCCn3c(=O)[nH]c4ccccc4c3=O)CC2)cc1	i	i	i	0.2	i	i	/	/	/	/	/	/
Cc1cccc(-c2nc(NCCCN3CCOCC3)c3ccccc3n2)c1	i	i	i	-0.01	-9.6*	i	/	/	/	/	79%*	i	TRPC4 spec 2=38%*;TRPC4 spec=-21%*;HEK293 MPD ctr 2-1=i;HEK293 MPD ctr-1=-284%*
